Measurements as given in ChEMBL document CHEMBL1955763, “Antimicrobial activity of sulfonamides containing 5-chloro-2-hydroxybenzaldehyde and 5-chloro-2-hydroxybenzoic acid scaffold” (Eur J Med Chem, 2012).
≈ marks a conversion by molar mass, not a printed value.

Experiments:
Klebsiella pneumoniae [1] = assay: Antibacterial activity against ESBL-positive Klebsiella pneumoniae J 14368/08 after 24 hrs by broth microdilution method; type: functional; settings: J 14368/08, 24 h
Procedure, shortened: (§1)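 Broth microdilution modified from standard M07-A07 in Mueller-Hinton broth at pH 7.4 (±0.2). Compounds were dissolved in DMSO. Inoculum in sterile water was adjusted to 0.5 McFarland (1.5 × 10⁸ CFU/mL). MIC was taken as IC₉₀, i.e. ≥90% growth reduction versus control, read visually and spectrophotometrically at 540 nm.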

Staphylococcus aureus [2] = assay: Antibacterial activity against methicillin-resistant Staphylococcus aureus H 5996/08 after 24 hrs by broth microdilution method; type: functional; settings: H 5996/08, 24 h
Procedure, shortened: (§2)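 Microdilution broth method modified from M07-A07, in Mueller-Hinton broth at pH 7.4 (±0.2). Compounds were dissolved in DMSO. Inoculum was made in sterile water to 0.5 McFarland (1.5 × 10⁸ CFU/mL). MIC was taken as IC₉₀, meaning ≥90% growth reduction versus the drug-free control. Growth was read visually and by absorbance at 540 nm.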

Pseudomonas aeruginosa = assay: Antibacterial activity against Pseudomonas aeruginosa CCM 1961 after 24 hrs by broth microdilution method; type: functional; settings: CCM 1961, 24 h; procedure, shortened: as §1
Aspergillus fumigatus = assay: Antifungal activity against Aspergillus fumigatus 231 after 24 hrs by broth microdilution method; type: functional; settings: Aspergillus fumigatus, 231, 24 h
Procedure, shortened: (§3)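 Microdilution broth per CLSI M27-A3 (yeasts) or M38-A2 (moulds) in RPMI 1640 with glutamine, buffered to pH 7.0 with 0.165 mol MOPS. Compounds were in DMSO. Final inoculum was 5 × 10³ ± 0.2 CFU/mL. Other conditions matched the antibacterial assay, with MIC as IC₉₀ read visually and at 540 nm. Determined twice, in duplicate.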

Mycobacterium kansasii [3] = assay: Antimycobacterial activity against Mycobacterium kansasii 235/80 after 7 days; type: functional; settings: 235/80, 168 h
Procedure, shortened: (§4)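 Micromethod MIC in Sula semisynthetic medium, with compounds added as DMSO solutions at […]. Incubation at 37 °C. Inocula: M. kansasii 235/80 at dilution 10⁻⁴, clinical isolate 6509/96 at 10⁻⁵.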

Mycobacterium kansasii [4] = assay: Antimycobacterial activity against Mycobacterium kansasii 6509/96 after 7 days; type: functional; settings: 6509/96, 168 h; procedure, shortened: as §4
Mycobacterium kansasii [5] = assay: Antimycobacterial activity against Mycobacterium kansasii 235/80 after 21 days; type: functional; settings: 235/80, 504 h; procedure, shortened: as §4
[6] = test system: Staphylococcus epidermidis; assay: Antibacterial activity against methicillin-resistant Staphylococcus epidermidis H 6966/08 after 48 hrs by broth microdilution method; type: functional; settings: H 6966/08, 48 h; procedure, shortened: as §2
Klebsiella pneumoniae [7] = assay: Antibacterial activity against Klebsiella pneumoniae D 11750/08 after 24 hrs by broth microdilution method; type: functional; settings: D 11750/08, 24 h; procedure, shortened: as §1
Escherichia coli = assay: Antibacterial activity against Escherichia coli CCM 4517 after 24 hrs by broth microdilution method; type: functional; settings: CCM 4517, 24 h; procedure, shortened: as §1
Staphylococcus aureus [8] = assay: Antibacterial activity against Staphylococcus aureus CCM 4516/08 after 48 hrs by broth microdilution method; type: functional; settings: CCM 4516/08, 48 h; procedure, shortened: as §1
[9] = Selectivity ratio of IC50 for human HepG2 cell sto MIC100 for Mycobacterium kansasii 235/80; type: functional
HepG2 = assay: Cytotoxicity against human HepG2 cells after 24 hrs by MTS assay; type: cell-based; settings: HepG2, 24 h
Procedure, shortened: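 Hep G2 human liver cells (passage 3–4), 10 000 per well, in MEM with 1% glutamine, 10% fetal serum and 1% non-essential amino acids. Compounds were added from DMSO at eight increasing concentrations in quadruplicate. Exposure was 24 h at 37 °C in 5% CO₂, then MTS reagent for 1.5 h. Formazan was read at 490 nm and IC₅₀ derived as 50% of control viability.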

Mycobacterium avium [10] = assay: Antimycobacterial activity against isoniazid-, rifampicin-, ofloxacin-, ethambutol-resistant Mycobacterium avium 330/88 after 21 days; type: functional; settings: 330/88, 504 h
Procedure, shortened: (§5)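 Micromethod in Sula semisynthetic medium, with compounds added as DMSO solutions over a two-fold series from 1000 down to 1. Inoculum for M. avium 330/88 was a 10⁻⁵ dilution. Plates were incubated at 37 °C and MIC was read after 14 and 21 days.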

Mycobacterium avium [11] = assay: Antimycobacterial activity against isoniazid-, rifampicin-, ofloxacin-, ethambutol-resistant Mycobacterium avium 330/88 after 14 days; type: functional; settings: 330/88, 336 h; procedure, shortened: as §5
Mycobacterium kansasii [12] = assay: Antimycobacterial activity against Mycobacterium kansasii 6509/96 after 14 days; type: functional; settings: 6509/96, 336 h; procedure, shortened: as §4
Staphylococcus aureus [13] = assay: Antibacterial activity against methicillin-resistant Staphylococcus aureus H 5996/08 after 48 hrs by broth microdilution method; type: functional; settings: H 5996/08, 48 h; procedure, shortened: as §2
Staphylococcus aureus [14] = assay: Antibacterial activity against Staphylococcus aureus CCM 4516/08 after 24 hrs by broth microdilution method; type: functional; settings: CCM 4516/08, 24 h; procedure, shortened: as §2
[15] = Selectivity ratio of IC50 for human HepG2 cell sto MIC100 for Mycobacterium kansasii 6509/96; type: functional
Mycobacterium kansasii [16] = assay: Antimycobacterial activity against Mycobacterium kansasii 6509/96 after 21 days; type: functional; settings: 6509/96, 504 h; procedure, shortened: as §4
[17] = test system: Mycobacterium avium complex sp.; assay: Antimycobacterial activity against Mycobacterium avium complex; type: functional
[18] = Selectivity ratio of IC50 for human HepG2 cell sto MIC90 for methicillin-resistant Staphylococcus aureus H 5996/08; type: functional
[19] = Selectivity ratio of IC50 for human HepG2 cell sto MIC90 for Staphylococcus aureus CCM 4516/08; type: functional
[20] = test system: Staphylococcus epidermidis; assay: Antibacterial activity against methicillin-resistant Staphylococcus epidermidis H 6966/08 after 24 hrs by broth microdilution method; type: functional; settings: H 6966/08, 24 h; procedure, shortened: as §2
[21] = test system: Mycobacterium tuberculosis; assay: Antimycobacterial activity against Mycobacterium tuberculosis H37Rv 331/88 after 21 days; type: functional; settings: H37Rv 331/88, 504 h; procedure, shortened: as §5
[22] = test system: Mycobacterium tuberculosis; assay: Antimycobacterial activity against Mycobacterium tuberculosis H37Rv 331/88 after 14 days; type: functional; settings: H37Rv 331/88, 336 h
Mycobacterium kansasii [23] = assay: Antimycobacterial activity against Mycobacterium kansasii 235/80 after 14 days; type: functional; settings: 235/80, 336 h; procedure, shortened: as §4
Trichosporon asahii = assay: Antifungal activity against Trichosporon asahii 1188 after 24 hrs by broth microdilution method; type: functional; settings: Trichosporon asahii, 1188, 24 h; procedure, shortened: as §3
Enterococcus sp. = assay: Antibacterial activity against Enterococcus sp. J 14365/08 after 24 hrs by broth microdilution method; type: functional; settings: J 14365/08, 24 h; procedure, shortened: as §1
[24] = test system: Trichophyton mentagrophytes; assay: Antifungal activity against Trichophyton mentagrophytes 445 after 24 hrs by broth microdilution method; type: functional; settings: Trichophyton mentagrophytes, 445, 24 h
[25] = test system: Mycobacterium tuberculosis; assay: Antituberculosis activity against Mycobacterium tuberculosis H37Rv after 18 hrs by alamar blue assay; type: functional, organism-based
Nakaseomyces glabratus = assay: Antifungal activity against Candida glabrata 20/I after 24 hrs by broth microdilution method; type: functional; procedure, shortened: as §3
Candida tropicalis = assay: Antifungal activity against Candida tropicalis 156 after 24 hrs by broth microdilution method; type: functional; settings: Candida tropicalis, 156, 24 h; procedure, shortened: as §3
Pichia kudriavzevii = assay: Antifungal activity against Candida krusei E58 after 24 hrs by broth microdilution method; type: functional; settings: E58, 24 h; procedure, shortened: as §3
Lichtheimia corymbifera = assay: Antifungal activity against Absidia corymbifera 272 after 24 hrs by broth microdilution method; type: functional; settings: Lichtheimia corymbifera, 272, 24 h; procedure, shortened: as §3
Candida albicans = assay: Antifungal activity against Candida albicans ATCC 44857 after 24 hrs by broth microdilution method; type: functional; settings: ATCC 44857, 24 h; procedure, shortened: as §3

SMILES	MIC (Staphylococcus aureus [2])	MIC (Mycobacterium kansasii [3])	MIC (Mycobacterium kansasii [4])	MIC (Mycobacterium kansasii [5])	MIC [6]	MIC (Staphylococcus aureus [8])	Ratio [9]	IC50 (HepG2)	MIC (Mycobacterium avium [10])	MIC (Mycobacterium avium [11])	MIC (Mycobacterium kansasii [12])	MIC (Staphylococcus aureus [13])	MIC (Staphylococcus aureus [14])	Ratio [15]	MIC (Mycobacterium kansasii [16])	Ratio [19]	MIC [20]	MIC [21]	MIC [22]	MIC (Mycobacterium kansasii [23])	also measured
Cc1cc(NS(=O)(=O)c2ccc(N)cc2)no1 [SULFAMETHOXAZOLE]	62.5 µM (≈ 15.8 µg/mL)	8 µM (≈ 2.03 µg/mL)	4 µM (≈ 1.01 µg/mL)	16 µM (≈ 4.05 µg/mL)	500 µM (≈ 127 µg/mL)	500 µM (≈ 127 µg/mL)	163.9	2620 µM	62.5 µM (≈ 15.8 µg/mL)	32 µM (≈ 8.11 µg/mL)	4 µM (≈ 1.01 µg/mL)	250 µM (≈ 63.3 µg/mL)	250 µM (≈ 63.3 µg/mL)	163.9	4 µM (≈ 1.01 µg/mL)	5.2	250 µM (≈ 63.3 µg/mL)	32 µM (≈ 8.11 µg/mL)	32 µM (≈ 8.11 µg/mL)	16 µM (≈ 4.05 µg/mL)	MIC (Klebsiella pneumoniae [1]): ≥ 500 µM; MIC (Pseudomonas aeruginosa): ≥ 500 µM; MIC (Aspergillus fumigatus): 250 µM (≈ 63.3 µg/mL); MIC (Klebsiella pneumoniae [7]): ≥ 500 µM; MIC (Escherichia coli): ≥ 500 µM; MIC50 [17]: 30 µg/mL (≈ 118 µM); MIC80 [17]: 30 µg/mL (≈ 118 µM); Ratio [18]: 5.2
Cc1cc(C)nc(NS(=O)(=O)c2ccc(NC(=O)c3cc(Cl)ccc3O)cc2)n1	15.6 µM (≈ 6.76 µg/mL)	16 µM (≈ 6.93 µg/mL)	16 µM (≈ 6.93 µg/mL)	62.5 µM (≈ 27.1 µg/mL)	250 µM (≈ 108 µg/mL)	15.6 µM (≈ 6.76 µg/mL)	5.4	337 µM	62.5 µM (≈ 27.1 µg/mL)	32 µM (≈ 13.9 µg/mL)	62.5 µM (≈ 27.1 µg/mL)	31.2 µM (≈ 13.5 µg/mL)	15.6 µM (≈ 6.76 µg/mL)	5.4	62.5 µM (≈ 27.1 µg/mL)	10.8	31.2 µM (≈ 13.5 µg/mL)	125 µM (≈ 54.1 µg/mL)	125 µM (≈ 54.1 µg/mL)	32 µM (≈ 13.9 µg/mL)	MIC (Trichosporon asahii): 125 µM (≈ 54.1 µg/mL); MIC (Enterococcus sp.): 125 µM (≈ 54.1 µg/mL); MIC [24]: 125 µM (≈ 54.1 µg/mL)
Nc1ccc(S(=O)(=O)Nc2nccs2)cc1 [SULFATHIAZOLE]	62.5 µM (≈ 16 µg/mL)	2 µM (≈ 0.511 µg/mL)	1 µM (≈ 0.255 µg/mL)	4 µM (≈ 1.02 µg/mL)	> 500 µM	62.5 µM (≈ 16 µg/mL)	1040.3	4160 µM	62.5 µM (≈ 16 µg/mL)	62.5 µM (≈ 16 µg/mL)	2 µM (≈ 0.511 µg/mL)	125 µM (≈ 31.9 µg/mL)	31.2 µM (≈ 7.98 µg/mL)	1040.3	2 µM (≈ 0.511 µg/mL)	33.2	> 500 µM	62.5 µM (≈ 16 µg/mL)	32 µM (≈ 8.17 µg/mL)	4 µM (≈ 1.02 µg/mL)	IC50 [25]: ≥ 5 µM
Cc1cc(NS(=O)(=O)c2ccc(/N=C/c3cc(Cl)ccc3O)cc2)no1	15.6 µM (≈ 6.12 µg/mL)	4 µM (≈ 1.57 µg/mL)	4 µM (≈ 1.57 µg/mL)	16 µM (≈ 6.27 µg/mL)	> 500 µM	31.2 µM (≈ 12.2 µg/mL)	12.1	193 µM	125 µM (≈ 49 µg/mL)	62.5 µM (≈ 24.5 µg/mL)	4 µM (≈ 1.57 µg/mL)	31.2 µM (≈ 12.2 µg/mL)	31.2 µM (≈ 12.2 µg/mL)	12.1	8 µM (≈ 3.13 µg/mL)	6.1	> 500 µM	250 µM (≈ 98 µg/mL)	125 µM (≈ 49 µg/mL)	8 µM (≈ 3.13 µg/mL)	MIC (Klebsiella pneumoniae [1]): 500 µM (≈ 196 µg/mL); MIC (Pseudomonas aeruginosa): ≥ 500 µM; MIC (Aspergillus fumigatus): > 125 µM; MIC (Klebsiella pneumoniae [7]): 500 µM (≈ 196 µg/mL); MIC (Escherichia coli): 125 µM (≈ 49 µg/mL); MIC (Nakaseomyces glabratus): > 125 µM; MIC (Candida tropicalis): > 125 µM; MIC (Trichosporon asahii): > 125 µM; MIC (Pichia kudriavzevii): > 125 µM; MIC (Lichtheimia corymbifera): > 125 µM; MIC (Candida albicans): > 125 µM; MIC [24]: > 125 µM
